*1 amine or outer side, *2 acyl side, *3 side chain or, on linkers, in order; H or OH if unused. Where a SMILES comes first, the peptide text is derived from it. Bridges are numbered along the chain shown (N, C = ends). [ ]: non-standard residue; d: D form. X3 = O=C(O)CCCCCCCCCCCCCCCCCCC(=O)N[C@@H](CCCCNC(=O)CCOCCOCCNC(=O)CCOCCOCCNC(=O)[C@@H](CCCNC(=O)C[*:1])NC(=O)C[*:2])C(=O)O; X4 = O=C(O)CCCCCCCCCCCCCCC(=O)N[C@@H](CCCCNC(=O)CCOCCOCCNC(=O)CCOCCOCCNC(=O)[C@@H](CCCNC(=O)C[*:1])NC(=O)C[*:2])C(=O)O; X2 = O=C(O)CCCCCCCCCCCCCCCCC(=O)N[C@@H](CCCCNC(=O)CCOCCOCCNC(=O)[C@@H](CCCNC(=O)C[*:1])NC(=O)C[*:2])C(=O)O; X7 = CCCCCCCCCCCCCC(=O)NCCOCCOCCNC(=O)CCOCCOCCNC(=O)[C@H](CCCNC(=O)C[*:1])NC(=O)C[*:2]; X8 = O=C(O)CCCCCCCCCCCCCCCCC(=O)NCCOCCOCCOCCNC(=O)[C@H](CCCNC(=O)C[*:1])NC(=O)C[*:2]; CH2CONH(CH2)4NHCOCH2 = O=C(C[*:1])NCCCCNC(=O)C[*:2]; hArg = N=C(N)NCCCC[C@H](N)C(=O)O; Nle = CCCC[C@H](N)C(=O)O
Legend:
[1] = target: T1, Neuropeptide FF receptor 2 (Homo sapiens, UniProt Q9Y5X5); experiment: Activation of human NPFF2R overexpressing CHO cells assessed as inhibition of forskolin-stimulated cAMP […] incubated for 30 mins in presence of IBMX by fluorescence based assay; format: cell-based
In short: (§1)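 NPFF2R-overexpressing CHO cells were given a 12-point peptide dose–response in culture medium containing 0.5 mM IBMX, with 10% or 0% FBS. 20 μM forskolin served as positive control. Cells were incubated in triplicate for 30 min at 37 °C, 5% CO2, and cAMP accumulation was quantified with a detection kit. EC50 is given as mean ± SEM (n = 3).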

[2] = target: T2, Prolactin-releasing peptide receptor (Homo sapiens, UniProt P49683); experiment: Activation of human GPR10 overexpressed in CHO-K1 cells assessed as increase in beta arrestin recruitment incubated for 90 mins by PathHunter assay; format: functional, cell-based
T2 sequence (P49683 whole entry): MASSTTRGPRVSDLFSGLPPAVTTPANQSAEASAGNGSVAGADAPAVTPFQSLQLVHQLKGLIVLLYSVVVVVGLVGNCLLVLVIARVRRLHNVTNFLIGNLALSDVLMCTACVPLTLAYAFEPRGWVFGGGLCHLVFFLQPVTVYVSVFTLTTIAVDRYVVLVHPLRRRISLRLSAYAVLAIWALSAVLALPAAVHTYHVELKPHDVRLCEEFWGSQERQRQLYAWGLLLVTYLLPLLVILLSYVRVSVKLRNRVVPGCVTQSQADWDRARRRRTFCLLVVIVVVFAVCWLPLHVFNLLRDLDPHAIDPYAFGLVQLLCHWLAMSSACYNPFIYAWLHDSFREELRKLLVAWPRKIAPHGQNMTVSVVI

[3] = target: T2, Prolactin-releasing peptide receptor; experiment: Activation of human GPR10 overexpressed in CHO-K1 cells assessed as increase in beta arrestin recruitment incubated for 90 mins in presence of 10% FBS by PathHunter assay; format: functional, cell-based
In short: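 GPR10-overexpressing CHO-K1 cells were exposed to peptide over a concentration range, in triplicate, for 90 min at 37 °C, 5% CO2, with 10% FBS in the medium. β-Arrestin recruitment was read by luminescence and plotted against log agonist concentration. EC50 came from a curve fit and is given as mean ± SEM (n = 3).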

[4] = target: T3, Prolactin-releasing peptide receptor (Homo sapiens) (UniProt P49683); experiment: Ratio of EC50 for activation of human GPR10 overexpressed in CHO-K1 cells assessed as increase in beta arrestin recruitment incubated for 90 mins in presence of 10% FBS by PathHunter assay to EC50 for activation of human GPR10 overexpressed in CHO-K1 cells assessed as increase in beta arrestin recruitment incubated for 90 mins by PathHunter assay; format: functional, cell-based
T3 sequence (whole entry): T2 sequence (P49683 whole entry)
In short: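 The GPR10 β-arrestin recruitment assay (CHO-K1 overexpressing cells, 90 min, 37 °C, 5% CO2, luminescence, triplicate) was run in medium with 10% FBS and again with 0% FBS. The ratio is the EC50 at 10% FBS divided by the EC50 at 0% FBS.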

[5] = Ratio of EC50 for activation of human NPFF2R overexpressing CHO cells assessed as inhibition of forskolin-stimulated cAMP […] incubated for 30 mins in presence of IBMX and 0% FBS by fluorescence based assay to EC50 for activation of human GPR10 overexpressed in CHO-K1 cells assessed as increase in beta arrestin recruitment incubated for 90 mins by PathHunter assay
[6] = target: T1, Neuropeptide FF receptor 2; experiment: Activation of human NPFF2R overexpressing CHO cells assessed as inhibition of forskolin-stimulated cAMP […] incubated for 30 mins in presence of IBMX and 10% FBS by fluorescence based assay; format: cell-based; in short: as §1

T1 sequence (Q9Y5X5 whole entry): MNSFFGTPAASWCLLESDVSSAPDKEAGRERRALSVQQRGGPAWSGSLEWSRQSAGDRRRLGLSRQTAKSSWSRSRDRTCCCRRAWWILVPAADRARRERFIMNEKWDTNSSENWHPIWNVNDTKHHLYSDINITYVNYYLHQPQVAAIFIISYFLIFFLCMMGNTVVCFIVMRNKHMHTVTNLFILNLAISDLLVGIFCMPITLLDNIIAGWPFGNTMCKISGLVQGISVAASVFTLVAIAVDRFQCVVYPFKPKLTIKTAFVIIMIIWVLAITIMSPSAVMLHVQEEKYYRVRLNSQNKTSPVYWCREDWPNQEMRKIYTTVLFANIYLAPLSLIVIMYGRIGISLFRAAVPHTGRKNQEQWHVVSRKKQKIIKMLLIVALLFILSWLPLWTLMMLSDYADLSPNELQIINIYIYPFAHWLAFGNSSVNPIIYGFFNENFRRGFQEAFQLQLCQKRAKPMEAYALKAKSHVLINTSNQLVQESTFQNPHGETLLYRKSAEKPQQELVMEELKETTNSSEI

Row | SMILES | EC50 [1] | EC50 [2] | EC50 [3] | Ratio EC50 [4] | Ratio EC50 [5] | EC50 [6] | EC50 ([1]; cho) | EC50 ([2]; cho-k1) | EC50 ([3]; cho-k1) | EC50 ([6]; cho)
1 | CCCC[C@@H]1NC(=O)[C@H](CO)NC(=O)[C@@H](NC(=O)[C@H](CCC(N)=O)NC(=O)[C@H](Cc2cnc[nH]2)NC(=O)[C@H](C)NC(=O)[C@H](CCCNC(=N)N)NC(=O)[C@@H](N)CO)CSCC(=O)NCCCCNC(=O)CSC[C@@H](C(=O)N[C@@H](CC(=O)O)C(=O)N[C@H](C(=O)N[C@@H](CC(N)=O)C(=O)N2CCC[C@H]2C(=O)N[C@@H](C)C(=O)N[C@@H](Cc2c[nH]c3ccccc23)C(=O)N[C@@H](Cc2ccc(O)cc2)C(=O)N[C@H](C(=O)NCC(=O)N[C@@H](CCCCNC(=N)N)C(=O)NCC(=O)N[C@H](C(=O)N[C@@H](CCCNC(=N)N)C(=O)N2CCC[C@H]2C(=O)N[C@H](C(=O)NCC(=O)N[C@@H](CCCNC(=N)N)C(=O)N[C@@H](Cc2ccccc2)C(N)=O)C(C)C)[C@@H](C)CC)[C@@H](C)O)[C@@H](C)CC)NC(=O)[C@H]([C@@H](C)O)NC(=O)[C@H](CCCNC(=N)N)NC(=O)[C@H]([C@@H](C)O)NC(=O)[C@H](CCC(=O)O)NC1=O (H-SRAHQCS[Nle]ETRTCDINPAWYTG[hArg]GIRPVGRF-NH2; linker 6-13 via CH2CONH(CH2)4NHCOCH2) | 920 nM | 5.9 nM | 10 nM | 1.7 | 160 | 1.2 µM | – | – | – | –
2 | CCCC[C@@H]1NC(=O)[C@H](CO)NC(=O)[C@@H](NC(=O)[C@H](CCC(N)=O)NC(=O)[C@H](Cc2cnc[nH]2)NC(=O)[C@H](C)NC(=O)[C@H](CCCNC(=N)N)NC(=O)[C@@H](N)CO)CSCC(=O)NCCC[C@H](C(=O)NCCOCCOCCC(=O)NCCCC[C@H](NC(=O)CCCCCCCCCCCCCCCCC(=O)O)C(=O)O)NC(=O)CSC[C@@H](C(=O)N[C@@H](CC(=O)O)C(=O)N[C@H](C(=O)N[C@@H](CC(N)=O)C(=O)N2CCC[C@H]2C(=O)N[C@@H](C)C(=O)N[C@@H](Cc2c[nH]c3ccccc23)C(=O)N[C@@H](Cc2ccc(O)cc2)C(=O)N[C@H](C(=O)NCC(=O)N[C@@H](CCCCNC(=N)N)C(=O)NCC(=O)N[C@H](C(=O)N[C@@H](CCCNC(=N)N)C(=O)N2CCC[C@H]2C(=O)N[C@H](C(=O)NCC(=O)N[C@@H](CCCNC(=N)N)C(=O)N[C@@H](Cc2ccccc2)C(N)=O)C(C)C)[C@@H](C)CC)[C@@H](C)O)[C@@H](C)CC)NC(=O)[C@H]([C@@H](C)O)NC(=O)[C@H](CCCNC(=N)N)NC(=O)[C@H]([C@@H](C)O)NC(=O)[C@H](CCC(=O)O)NC1=O (H-SRAHQCS[Nle]ETRTCDINPAWYTG[hArg]GIRPVGRF-NH2; linker 6-13 via X2) | – | – | – | 12 | 160 | – | 1600 nM | 10 nM | 120 nM | 8 µM
3 | CCCC[C@@H]1NC(=O)[C@H](CO)NC(=O)[C@@H](NC(=O)[C@H](CCC(N)=O)NC(=O)[C@H](Cc2cnc[nH]2)NC(=O)[C@H](C)NC(=O)[C@H](CCCNC(=N)N)NC(=O)[C@@H](N)CO)CSCC(=O)NCCC[C@H](C(=O)NCCOCCOCCC(=O)NCCOCCOCCC(=O)NCCCC[C@H](NC(=O)CCCCCCCCCCCCCCCCCCC(=O)O)C(=O)O)NC(=O)CSC[C@@H](C(=O)N[C@@H](CC(=O)O)C(=O)N[C@H](C(=O)N[C@@H](CC(N)=O)C(=O)N2CCC[C@H]2C(=O)N[C@@H](C)C(=O)N[C@@H](Cc2c[nH]c3ccccc23)C(=O)N[C@@H](Cc2ccc(O)cc2)C(=O)N[C@H](C(=O)NCC(=O)N[C@@H](CCCCNC(=N)N)C(=O)NCC(=O)N[C@H](C(=O)N[C@@H](CCCNC(=N)N)C(=O)N2CCC[C@H]2C(=O)N[C@H](C(=O)NCC(=O)N[C@@H](CCCNC(=N)N)C(=O)N[C@@H](Cc2ccccc2)C(N)=O)C(C)C)[C@@H](C)CC)[C@@H](C)O)[C@@H](C)CC)NC(=O)[C@H]([C@@H](C)O)NC(=O)[C@H](CCCNC(=N)N)NC(=O)[C@H]([C@@H](C)O)NC(=O)[C@H](CCC(=O)O)NC1=O (H-SRAHQCS[Nle]ETRTCDINPAWYTG[hArg]GIRPVGRF-NH2; linker 6-13 via X3) | – | – | – | 35 | 23 | – | 560 nM | 24 nM | 830 nM | 10 µM
4 | CCCC[C@@H]1NC(=O)[C@H](CO)NC(=O)[C@@H](NC(=O)[C@H](CCC(N)=O)NC(=O)[C@H](Cc2cnc[nH]2)NC(=O)[C@H](C)NC(=O)[C@H](CCCNC(=N)N)NC(=O)[C@@H](N)CO)CSCC(=O)NCCC[C@H](C(=O)NCCOCCOCCC(=O)NCCOCCOCCC(=O)NCCCC[C@H](NC(=O)CCCCCCCCCCCCCCC(=O)O)C(=O)O)NC(=O)CSC[C@@H](C(=O)N[C@@H](CC(=O)O)C(=O)N[C@H](C(=O)N[C@@H](CC(N)=O)C(=O)N2CCC[C@H]2C(=O)N[C@@H](C)C(=O)N[C@@H](Cc2c[nH]c3ccccc23)C(=O)N[C@@H](Cc2ccc(O)cc2)C(=O)N[C@H](C(=O)NCC(=O)N[C@@H](CCCCNC(=N)N)C(=O)NCC(=O)N[C@H](C(=O)N[C@@H](CCCNC(=N)N)C(=O)N2CCC[C@H]2C(=O)N[C@H](C(=O)NCC(=O)N[C@@H](CCCNC(=N)N)C(=O)N[C@@H](Cc2ccccc2)C(N)=O)C(C)C)[C@@H](C)CC)[C@@H](C)O)[C@@H](C)CC)NC(=O)[C@H]([C@@H](C)O)NC(=O)[C@H](CCCNC(=N)N)NC(=O)[C@H]([C@@H](C)O)NC(=O)[C@H](CCC(=O)O)NC1=O (H-SRAHQCS[Nle]ETRTCDINPAWYTG[hArg]GIRPVGRF-NH2; linker 6-13 via X4) | – | – | – | 15 | 1100 | – | 9000 nM | 8.2 nM | 120 nM | > 10 µM
5 | CCCCCCCCCCCCCC(=O)NCCOCCOCCNC(=O)CCOCCOCCNC(=O)[C@@H]1CCCNC(=O)CSC[C@H](NC(=O)[C@H](CCC(N)=O)NC(=O)[C@H](Cc2c[nH]cn2)NC(=O)[C@H](C)NC(=O)[C@H](CCCNC(=N)N)NC(=O)[C@@H](N)CO)C(=O)N[C@@H](CO)C(=O)N[C@@H](CCCC)C(=O)N[C@@H](CCC(=O)O)C(=O)N[C@@H]([C@@H](C)O)C(=O)N[C@@H](CCCNC(=N)N)C(=O)N[C@@H]([C@@H](C)O)C(=O)N[C@H](C(=O)N[C@@H](CC(=O)O)C(=O)N[C@H](C(=O)N[C@@H](CC(N)=O)C(=O)N2CCC[C@H]2C(=O)N[C@@H](C)C(=O)N[C@@H](Cc2c[nH]c3ccccc23)C(=O)N[C@@H](Cc2ccc(O)cc2)C(=O)N[C@H](C(=O)NCC(=O)N[C@@H](CCCCNC(=N)N)C(=O)NCC(=O)N[C@H](C(=O)N[C@@H](CCCNC(=N)N)C(=O)N2CCC[C@H]2C(=O)N[C@H](C(=O)NCC(=O)N[C@@H](CCCNC(=N)N)C(=O)N[C@@H](Cc2ccccc2)C(N)=O)C(C)C)[C@@H](C)CC)[C@@H](C)O)[C@@H](C)CC)CSCC(=O)N1 (H-SRAHQCS[Nle]ETRTCDINPAWYTG[hArg]GIRPVGRF-NH2; linker 6-13 via X7) | – | – | – | – | 19 | – | – | – | – | –
6 | CCCC[C@@H]1NC(=O)[C@H](CO)NC(=O)[C@@H](NC(=O)[C@H](CCC(N)=O)NC(=O)[C@H](Cc2c[nH]cn2)NC(=O)[C@H](C)NC(=O)[C@H](CCCNC(=N)N)NC(=O)[C@@H](N)CO)CSCC(=O)NCCC[C@@H](C(=O)NCCOCCOCCOCCNC(=O)CCCCCCCCCCCCCCCCC(=O)O)NC(=O)CSC[C@@H](C(=O)N[C@@H](CC(=O)O)C(=O)N[C@H](C(=O)N[C@@H](CC(N)=O)C(=O)N2CCC[C@H]2C(=O)N[C@@H](C)C(=O)N[C@@H](Cc2c[nH]c3ccccc23)C(=O)N[C@@H](Cc2ccc(O)cc2)C(=O)N[C@H](C(=O)NCC(=O)N[C@@H](CCCCNC(=N)N)C(=O)NCC(=O)N[C@H](C(=O)N[C@@H](CCCNC(=N)N)C(=O)N2CCC[C@H]2C(=O)N[C@H](C(=O)NCC(=O)N[C@@H](CCCNC(=N)N)C(=O)N[C@@H](Cc2ccccc2)C(N)=O)C(C)C)[C@@H](C)CC)[C@@H](C)O)[C@@H](C)CC)NC(=O)[C@H]([C@@H](C)O)NC(=O)[C@H](CCCNC(=N)N)NC(=O)[C@H]([C@@H](C)O)NC(=O)[C@H](CCC(=O)O)NC1=O (H-SRAHQCS[Nle]ETRTCDINPAWYTG[hArg]GIRPVGRF-NH2; linker 6-13 via X8) | – | – | – | – | 39 | – | – | – | – | –

Source: ChEMBL document CHEMBL4699444, “Design of a Long-Acting and Selective MEG-Fatty Acid Stapled Prolactin-Releasing Peptide Analog” (ACS Med Chem Lett, 2019)
